Assay results: ChEMBL document CHEMBL5678805, “Intermittent administration of MEK inhibitor GDC-0973 plus PI3K inhibitor GDC-0941 triggers robust apoptosis and tumor growth inhibition” (Cancer Res, 2012)
Activity calls are given as the source filed them. No cut-off for these calls is given here.

Assays:
[1] = test system: A2058; test: Antitumor activity against human A2058 cells harboring BRAF V600E/PTEN deletion mutant xenografted in mouse assessed as increase in Bim level at 15 mg/kg, po administered every third day for 21 days and measured after 72 hrs post dose in presence of 4-(2-(1H-indazol-4-yl)-6-((4-(methylsulfonyl)piperazin-1-yl)methyl)thieno[3,2-d]pyrimidin-4-yl)morpholine by Western blot analysis; assay type: functional, organism-based; details: time 576.0 hrs
[2] = target: Phosphatidylinositol 4,5-bisphosphate 3-kinase catalytic subunit beta isoform (Homo sapiens, UniProt P42338); test: Inhibition of PI3Kbeta (unknown origin)
[3] = Antitumor activity against human A375.X1 cells xenografted in mouse assessed as tumor growth inhibition at 20 mg/kg, po administered every third day for 21 days; assay type: functional; details: A375.X1, 504 h, time 21 day, read-out: TGI
Outline: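 Human tumor xenografts in mice. Drugs given orally, as single agents or combined with the PI3K inhibitor. Schedules were daily (QD) or every third day (Q3D) over 21 days. Tumor volume was measured by caliper as (L×W×W)/2. %TGI = 100×[1 − AUC(treatment/d)/AUC(vehicle/d)] from fitted growth curves, with group means. Tumor lysates were immunoblotted for pS6.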

[4] = test system: A2058; test: Antitumor activity against human A2058 cells harboring BRAF V600E/PTEN L112Q/V175/TP53 V274F mutant xenografted in mouse assessed as tumor growth inhibition at 5 mg/kg, po; assay type: functional; details: read-out: TGI
Outline: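 Mice carrying human tumor xenografts dosed orally once daily for 21 consecutive days. Tumor volume measured by calipers as (L×W×W)/2. %TGI = 100×[1 − AUC(treatment/day)/AUC(vehicle/day)], using the area under the fitted growth curve relative to vehicle.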

[5] = test system: MOLM-13; test: Antitumor activity against human MOLM-13 cells harboring FLT3 Y599_D600insFDFREYE and c-Cbl E366_Q409del mutant xenografted in mouse assessed as tumor growth inhibition at 10 mg/kg, po; assay type: functional; details: read-out: TGI
Outline: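 Human tumor xenografts in mice were dosed orally at the indicated mg/kg. Tumor volume was measured with calipers as (L×W×W)/2. %TGI = 100 × [1 − (AUC treatment/d)/(AUC vehicle/d)], using the area under the fitted tumor-growth curve per day for each dose group relative to vehicle.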

[6] = target: Vascular endothelial growth factor receptor 1 (Homo sapiens, UniProt P17948); test: Inhibition of Flt1 (unknown origin)
Vascular endothelial growth factor receptor 1, sequence (P17948 whole entry): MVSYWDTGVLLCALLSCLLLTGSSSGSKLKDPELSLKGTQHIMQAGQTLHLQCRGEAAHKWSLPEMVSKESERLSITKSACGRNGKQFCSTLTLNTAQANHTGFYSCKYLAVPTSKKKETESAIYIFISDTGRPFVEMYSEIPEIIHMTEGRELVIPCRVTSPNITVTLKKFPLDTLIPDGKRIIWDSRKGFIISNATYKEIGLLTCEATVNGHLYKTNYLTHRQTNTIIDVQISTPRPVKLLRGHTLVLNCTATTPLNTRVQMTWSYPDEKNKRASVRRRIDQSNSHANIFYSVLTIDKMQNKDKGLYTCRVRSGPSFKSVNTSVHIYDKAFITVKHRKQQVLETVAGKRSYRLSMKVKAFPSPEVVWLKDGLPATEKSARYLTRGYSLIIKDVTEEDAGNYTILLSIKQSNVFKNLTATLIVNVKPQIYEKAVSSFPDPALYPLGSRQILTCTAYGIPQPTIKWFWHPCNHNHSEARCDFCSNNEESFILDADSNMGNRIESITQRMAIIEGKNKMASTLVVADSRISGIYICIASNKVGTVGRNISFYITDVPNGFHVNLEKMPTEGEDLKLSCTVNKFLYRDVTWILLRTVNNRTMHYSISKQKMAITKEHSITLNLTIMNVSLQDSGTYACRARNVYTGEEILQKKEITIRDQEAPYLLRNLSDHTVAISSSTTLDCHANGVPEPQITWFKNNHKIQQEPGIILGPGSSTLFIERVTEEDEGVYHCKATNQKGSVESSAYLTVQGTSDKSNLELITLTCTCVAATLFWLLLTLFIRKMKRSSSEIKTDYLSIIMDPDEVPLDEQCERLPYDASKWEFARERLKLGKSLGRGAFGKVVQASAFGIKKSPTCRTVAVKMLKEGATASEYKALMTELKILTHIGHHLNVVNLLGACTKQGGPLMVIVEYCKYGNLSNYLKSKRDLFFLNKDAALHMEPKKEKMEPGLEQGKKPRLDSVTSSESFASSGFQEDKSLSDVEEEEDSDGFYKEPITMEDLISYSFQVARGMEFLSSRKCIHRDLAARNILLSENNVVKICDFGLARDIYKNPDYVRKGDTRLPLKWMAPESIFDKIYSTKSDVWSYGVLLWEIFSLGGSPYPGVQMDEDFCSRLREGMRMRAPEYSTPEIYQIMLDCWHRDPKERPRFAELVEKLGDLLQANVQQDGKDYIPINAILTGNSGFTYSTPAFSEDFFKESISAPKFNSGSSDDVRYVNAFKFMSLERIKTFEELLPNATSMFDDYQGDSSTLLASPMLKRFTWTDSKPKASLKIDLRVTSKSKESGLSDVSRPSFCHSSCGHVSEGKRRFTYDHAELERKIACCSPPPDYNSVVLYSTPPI

[7] = test system: A-375; test: Antiproliferative activity against human A-375 cells assessed reduction in cell viability incubated for 4 days in presence of 4-(2-(1H-indazol-4-yl)-6-((4-(methylsulfonyl)piperazin-1-yl)methyl)thieno[3,2-d]pyrimidin-4-yl)morpholine by celltiter-glo assay; assay type: functional; details: time 4 day
Outline: (§1)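 4-day CellTiter-Glo viability read-out on melanoma lines, cells exposed to increasing concentrations of each inhibitor alone and in combination.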

[8] = test system: A2058; test: Antitumor activity against human A2058 cells harboring BRAF V600E/PTEN deletion mutant xenografted in mouse assessed as decrease in cyclin D1 level at 15 mg/kg, po administered every third day for 21 days and measured after 72 hrs post dose in presence of 4-(2-(1H-indazol-4-yl)-6-((4-(methylsulfonyl)piperazin-1-yl)methyl)thieno[3,2-d]pyrimidin-4-yl)morpholine by Western blot analysis; assay type: functional, organism-based; details: time 576.0 hrs
[9] = target: Serine/threonine-protein kinase pim-1 (Homo sapiens, UniProt P11309); test: Inhibition of PIM1 (unknown origin)
[10] = target: Serine/threonine-protein kinase PLK3 (Homo sapiens, UniProt Q9H4B4); test: Inhibition of Plk3 (unknown origin)
Serine/threonine-protein kinase PLK3, sequence (Q9H4B4 whole entry): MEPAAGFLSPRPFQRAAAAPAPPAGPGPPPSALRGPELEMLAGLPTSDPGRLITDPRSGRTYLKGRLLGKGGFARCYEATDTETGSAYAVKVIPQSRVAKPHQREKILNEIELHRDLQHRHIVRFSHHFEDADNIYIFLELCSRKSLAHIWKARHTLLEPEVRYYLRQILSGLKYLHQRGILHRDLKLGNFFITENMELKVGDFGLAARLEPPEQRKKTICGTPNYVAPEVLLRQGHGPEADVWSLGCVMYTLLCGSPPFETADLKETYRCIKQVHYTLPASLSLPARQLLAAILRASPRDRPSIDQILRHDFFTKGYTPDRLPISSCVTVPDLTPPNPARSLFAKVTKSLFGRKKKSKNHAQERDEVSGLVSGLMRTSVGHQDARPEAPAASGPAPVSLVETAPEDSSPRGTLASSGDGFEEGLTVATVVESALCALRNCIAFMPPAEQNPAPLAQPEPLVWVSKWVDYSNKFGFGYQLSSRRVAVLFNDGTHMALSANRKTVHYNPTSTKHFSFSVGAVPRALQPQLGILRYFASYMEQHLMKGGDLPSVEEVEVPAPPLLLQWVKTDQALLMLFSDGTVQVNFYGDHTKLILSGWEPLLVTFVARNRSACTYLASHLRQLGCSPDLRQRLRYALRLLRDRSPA

[11] = target: Mitogen-activated protein kinase kinase kinase kinase 3 (Homo sapiens, UniProt Q8IVH8); test: Inhibition of MAP4K3 (unknown origin)
[12] = target: ALK tyrosine kinase receptor (Homo sapiens, UniProt Q9UM73); test: Inhibition of ALK (unknown origin)
[13] = target: Interleukin-1 receptor-associated kinase 1 (Homo sapiens, UniProt P51617); test: Inhibition of IRAK1 (unknown origin)
Interleukin-1 receptor-associated kinase 1, sequence (P51617 whole entry): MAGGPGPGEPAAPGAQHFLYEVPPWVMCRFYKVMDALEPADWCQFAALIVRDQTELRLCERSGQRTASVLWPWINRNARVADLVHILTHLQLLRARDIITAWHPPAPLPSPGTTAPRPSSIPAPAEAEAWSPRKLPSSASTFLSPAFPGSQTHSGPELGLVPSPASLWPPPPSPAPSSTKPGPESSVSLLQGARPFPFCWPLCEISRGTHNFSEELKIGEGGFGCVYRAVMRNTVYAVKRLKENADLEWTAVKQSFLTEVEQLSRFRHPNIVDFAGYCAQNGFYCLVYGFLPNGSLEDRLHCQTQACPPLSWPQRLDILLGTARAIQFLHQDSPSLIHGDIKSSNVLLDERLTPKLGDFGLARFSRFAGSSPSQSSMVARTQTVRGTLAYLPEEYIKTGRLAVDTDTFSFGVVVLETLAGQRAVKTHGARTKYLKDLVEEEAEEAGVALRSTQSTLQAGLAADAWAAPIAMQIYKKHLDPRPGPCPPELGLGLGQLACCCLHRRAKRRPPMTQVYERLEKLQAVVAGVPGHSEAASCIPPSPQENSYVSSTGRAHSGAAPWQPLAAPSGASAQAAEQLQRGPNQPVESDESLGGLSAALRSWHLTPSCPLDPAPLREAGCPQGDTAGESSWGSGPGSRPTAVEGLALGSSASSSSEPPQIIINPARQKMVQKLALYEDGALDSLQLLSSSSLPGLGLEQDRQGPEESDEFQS

[14] = test system: NCI-H2122; test: Antitumor activity against human NCI-H2122 cells xenografted in mouse assessed as tumor growth inhibition at 5 mg/kg, po administered once a day for 21 days; assay type: functional; details: NCI-H2122, 504 h, read-out: TGI, time 21 day
Outline: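 Mice bearing NCI-H2122 xenografts were given MEK inhibitor, PI3K inhibitor, or both, orally once daily for 21 consecutive days at the doses labeled. Caliper tumor volumes were calculated as (L×W×W)/2. %TGI was derived from the AUC of the fitted growth curve per day relative to vehicle.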

[15] = target: Insulin-like growth factor 1 receptor (Homo sapiens, UniProt P08069); test: Inhibition of IGF1R (unknown origin)
[16] = test system: 888-mel; test: Inhibition of AKT phosphorylation in human 888-mel cells incubated for 24 hrs in presence of 4-(2-(1H-indazol-4-yl)-6-((4-(methylsulfonyl)piperazin-1-yl)methyl)thieno[3,2-d]pyrimidin-4-yl)morpholine by immunoblotting analysis; assay type: cell-based
[17] = Antitumor activity against human A2058-X1 cells harboring BRAF V600E/PTEN L112Q/V175/TP53 V274F mutant xenografted in mouse assessed as tumor growth inhibition at 5 mg/kg, po; assay type: functional; details: A2058-X1, read-out: TGI
Outline: (§2)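 Single-agent dose ranging in human tumor xenograft mice at 2.5, 5 or 10 mg/kg oral. Tumor volume was measured by caliper as (L×W×W)/2. %TGI = 100×[1 − AUC(treatment/d)/AUC(vehicle/d)] from the fitted growth curve per dose group, relative to vehicle.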

[18] = test system: DLD-1; test: Antitumor activity against human DLD-1 cells harboring KRAS G13D/IDH1 G97D/SMO T640A/APC I1417 mutant xenografted in mouse assessed as tumor growth inhibition at 5 mg/kg, po; assay type: functional; details: read-out: TGI; outline: as §2
[19] = Inhibition of AMPK (unknown origin); set-up: species or system Homo sapiens
[20] = test system: A2058; test: Antitumor activity against human A2058 cells harboring BRAF V600E/PTEN deletion mutant xenografted in mouse assessed as increase in BimL level at 15 mg/kg, po administered every third day for 21 days and measured after 8 hrs post dose by Western blot analysis; assay type: functional, organism-based; details: time 512.0 hrs
[21] = target: Angiopoietin-1 receptor (Homo sapiens, UniProt Q02763); test: Inhibition of Tie-2 (unknown origin)
Angiopoietin-1 receptor, sequence (Q02763 whole entry): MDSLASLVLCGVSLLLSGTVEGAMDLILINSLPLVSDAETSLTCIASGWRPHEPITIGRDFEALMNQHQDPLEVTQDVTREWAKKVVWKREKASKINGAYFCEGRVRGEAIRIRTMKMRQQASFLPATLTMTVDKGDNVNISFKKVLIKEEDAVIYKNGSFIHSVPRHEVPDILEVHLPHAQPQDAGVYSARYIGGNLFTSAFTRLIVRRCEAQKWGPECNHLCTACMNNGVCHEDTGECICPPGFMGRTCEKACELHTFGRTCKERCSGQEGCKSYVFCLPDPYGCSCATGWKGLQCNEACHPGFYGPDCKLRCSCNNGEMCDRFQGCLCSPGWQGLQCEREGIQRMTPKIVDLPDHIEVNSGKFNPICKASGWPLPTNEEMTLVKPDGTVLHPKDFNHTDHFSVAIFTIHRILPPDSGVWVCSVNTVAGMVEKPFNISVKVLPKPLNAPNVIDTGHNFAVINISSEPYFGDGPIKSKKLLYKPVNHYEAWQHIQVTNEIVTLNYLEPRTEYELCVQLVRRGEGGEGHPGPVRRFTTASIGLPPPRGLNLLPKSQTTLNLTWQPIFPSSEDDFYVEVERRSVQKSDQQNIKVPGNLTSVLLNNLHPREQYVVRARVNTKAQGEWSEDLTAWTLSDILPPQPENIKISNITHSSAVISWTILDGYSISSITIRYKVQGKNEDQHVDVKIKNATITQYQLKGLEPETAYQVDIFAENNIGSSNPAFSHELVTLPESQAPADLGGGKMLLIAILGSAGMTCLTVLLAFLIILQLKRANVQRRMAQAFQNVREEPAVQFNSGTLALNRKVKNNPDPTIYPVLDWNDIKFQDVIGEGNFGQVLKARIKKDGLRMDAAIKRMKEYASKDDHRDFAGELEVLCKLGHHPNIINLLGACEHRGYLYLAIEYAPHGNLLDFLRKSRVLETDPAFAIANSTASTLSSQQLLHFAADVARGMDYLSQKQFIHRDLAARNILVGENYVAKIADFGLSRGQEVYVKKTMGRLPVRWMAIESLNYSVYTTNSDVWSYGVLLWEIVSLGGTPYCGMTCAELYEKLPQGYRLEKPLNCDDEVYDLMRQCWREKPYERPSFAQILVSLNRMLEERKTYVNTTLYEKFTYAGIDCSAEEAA

[22] = test system: FaDu; test: Antitumor activity against human FaDu cells harboring SMAD4 del/TP53 R248L/CDKN2A mutant xenografted in mouse assessed as tumor growth inhibition at 5 mg/kg, po; assay type: functional; details: read-out: TGI; outline: as §2
[23] = target: Platelet-derived growth factor receptor beta (Homo sapiens, UniProt P09619); test: Inhibition of PDGFR beta (unknown origin)
Platelet-derived growth factor receptor beta, sequence (P09619 whole entry): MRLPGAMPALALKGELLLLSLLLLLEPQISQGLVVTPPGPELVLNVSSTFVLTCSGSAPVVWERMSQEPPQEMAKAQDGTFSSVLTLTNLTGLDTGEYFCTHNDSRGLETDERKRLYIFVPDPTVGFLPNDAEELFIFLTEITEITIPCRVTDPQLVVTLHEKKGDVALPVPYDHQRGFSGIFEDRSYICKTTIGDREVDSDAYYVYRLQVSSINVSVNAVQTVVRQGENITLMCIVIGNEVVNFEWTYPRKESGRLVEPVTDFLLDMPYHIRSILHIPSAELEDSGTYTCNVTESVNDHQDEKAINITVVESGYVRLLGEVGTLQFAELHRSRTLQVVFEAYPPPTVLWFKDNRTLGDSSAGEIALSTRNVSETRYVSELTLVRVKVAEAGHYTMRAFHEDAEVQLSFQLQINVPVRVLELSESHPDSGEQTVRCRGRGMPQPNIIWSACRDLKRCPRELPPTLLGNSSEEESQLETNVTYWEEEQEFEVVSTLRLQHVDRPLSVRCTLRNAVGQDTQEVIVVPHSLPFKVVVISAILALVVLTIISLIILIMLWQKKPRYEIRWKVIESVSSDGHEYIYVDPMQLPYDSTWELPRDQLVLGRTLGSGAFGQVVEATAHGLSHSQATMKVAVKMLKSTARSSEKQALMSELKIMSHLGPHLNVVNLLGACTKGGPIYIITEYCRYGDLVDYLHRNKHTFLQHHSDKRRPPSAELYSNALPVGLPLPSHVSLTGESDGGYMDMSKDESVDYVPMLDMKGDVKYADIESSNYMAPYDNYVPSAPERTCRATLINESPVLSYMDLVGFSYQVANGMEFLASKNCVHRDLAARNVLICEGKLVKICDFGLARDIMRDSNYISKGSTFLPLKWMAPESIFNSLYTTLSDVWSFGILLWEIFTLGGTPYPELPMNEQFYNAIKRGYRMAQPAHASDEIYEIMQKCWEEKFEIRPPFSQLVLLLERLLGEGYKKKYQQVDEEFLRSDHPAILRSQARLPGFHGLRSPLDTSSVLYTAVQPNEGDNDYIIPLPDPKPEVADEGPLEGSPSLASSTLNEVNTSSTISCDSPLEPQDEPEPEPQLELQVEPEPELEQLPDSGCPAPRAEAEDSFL

[24] = test system: KP-4; test: Antitumor activity against human KP-4 cells harboring KRAS G12D mutant xenografted in mouse assessed as tumor growth inhibition at 5 mg/kg, po; assay type: functional; details: read-out: TGI; outline: as §2
[25] = target: Inhibitor of nuclear factor kappa-B kinase subunit alpha (Homo sapiens, UniProt O15111); test: Inhibition of IKKa (unknown origin)
[26] = target: Phosphatidylinositol 4,5-bisphosphate 3-kinase catalytic subunit alpha isoform (Homo sapiens, UniProt P42336); test: Inhibition of PI3Kalpha (unknown origin)
[27] = test system: G-361; test: Antiproliferative activity against human G361 cells assessed reduction in cell viability incubated for 4 days in presence of 4-(2-(1H-indazol-4-yl)-6-((4-(methylsulfonyl)piperazin-1-yl)methyl)thieno[3,2-d]pyrimidin-4-yl)morpholine by celltiter-glo assay; assay type: functional; details: time 4 day; outline: as §1

O=C(c1ccc(F)c(F)c1Nc1ccc(I)cc1F)N1CC(O)([C@@H]2CCCCN2)C1 [COBIMETINIB]
Activity [1]: Active | IC50 [2]: > 10 µM | inhibition in vivo at 20 mg/kg [3]: 94% | inhibition in vivo at 5 mg/kg [4]: 12.7% | inhibition in vivo at 10 mg/kg [5]: 36% | IC50 [6]: > 10 µM | Activity [7]: 60% | Activity [8]: Active | IC50 [9]: > 10 µM | IC50 [10]: > 10 µM | IC50 [11]: > 10 µM | IC50 [12]: > 10 µM | IC50 [13]: > 10 µM | inhibition in vivo at 5 mg/kg [14]: 49% | IC50 [15]: > 10 µM | inhibition [16]: Active | inhibition in vivo at 5 mg/kg [17]: 45% | inhibition in vivo at 5 mg/kg [18]: 50.2% | IC50 [19]: > 10 µM | Activity [20]: Active | IC50 [21]: > 10 µM | inhibition in vivo at 5 mg/kg [22]: 94% | IC50 [23]: > 10 µM | inhibition in vivo at 5 mg/kg [24]: 69.5% | IC50 [25]: > 10 µM | IC50 [26]: > 10 µM | Activity [27]: 60%
